Assay results from different studies.
Lines come from different studies, so protocols differ.
Target: Serine/threonine-protein kinase 4 (STK4, Homo sapiens, UniProt Q13043)
Residues used in one study (Q13043 1-487): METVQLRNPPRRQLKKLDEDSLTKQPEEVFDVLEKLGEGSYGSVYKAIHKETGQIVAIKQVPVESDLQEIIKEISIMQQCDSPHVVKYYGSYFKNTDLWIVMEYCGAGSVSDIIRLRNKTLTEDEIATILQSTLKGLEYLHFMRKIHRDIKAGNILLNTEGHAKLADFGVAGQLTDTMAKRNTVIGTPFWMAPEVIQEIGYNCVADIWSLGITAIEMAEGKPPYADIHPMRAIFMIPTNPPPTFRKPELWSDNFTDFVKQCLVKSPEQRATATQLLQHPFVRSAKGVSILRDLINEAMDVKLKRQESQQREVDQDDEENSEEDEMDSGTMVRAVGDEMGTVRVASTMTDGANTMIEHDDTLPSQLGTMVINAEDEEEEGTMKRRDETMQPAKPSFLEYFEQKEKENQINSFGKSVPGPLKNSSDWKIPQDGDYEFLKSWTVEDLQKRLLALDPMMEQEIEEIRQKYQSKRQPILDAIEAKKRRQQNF

Structure (SMILES)	effect on	action	technique	tested at	endpoint	result
COc1cc(Cl)c(C(=O)N[C@@H](CN[C@H]2CC[C@@H](N)CC2)Cc2ccc(C#N)cc2)cc1-c1ccc(CN[C@H](C)c2ccc(C)cc2)o1	enzyme activity	inhibitor		1 µM	remaining activity	102%
Cc1ccc(C(=O)Nc2ccc(CN3CCN(C)CC3)c(C(F)(F)F)c2)cc1C#Cc1cnc2cccnn12	enzyme activity	inhibitor		23.5 nM	remaining activity	100%
Cc1cc(NC(=O)c2cccc3cc(-c4cccc5[nH]nc(N)c45)ccc23)ccc1F	enzyme activity	inhibitor		0.1 µM	activity vs control	104%
O=C1Nc2ccc(Cl)cc2C1=Cc1cc(Cl)c(O)c(Cl)c1	cell-free assay			0.5 µM	remaining signal	32.5%
COc1cc2ncnc(Nc3ccc(Oc4ccccc4)c(C)c3C)c2cc1OC	enzyme activity	inhibitor		1 µM	inhibition	-7%
Cn1c2c(Cl)c(Cl)ccc2c2cc(N)[nH]c(=O)c21	thermal stability		DSF	10 µM	ΔTm	1.5 °C
CNC(=O)c1cc(Oc2ccc(NC(=O)Nc3ccc(Cl)c(C(F)(F)F)c3)cc2)ccn1	enzyme activity	inhibitor		10 µM	inhibition	3%
Cn1c2c(c3ccccc31)C(C#N)C(C)(C)NC2=O (centres unmarked)	thermal stability		DSF	10 µM	ΔTm	0.2 °C
COc1cccc2c(NCc3ccccc3)nc(-n3c(N)nc4ccccc43)nc12	target engagement in cells	inhibitor	chemoproteomics	20 mM	inhibition	6.2%
CC1(C)NC(=O)c2[nH]c3c(Cl)c(Cl)ccc3c2C1C#N (centres unmarked)	thermal stability		DSF	10 µM	ΔTm	-0.6 °C
CN1CC(Oc2cnc(C#N)cc2-c2ccn3nc(NC(=O)C4CC4)cc3c2)C1	enzyme activity	inhibitor		1 µM	inhibition	-5%
CCCCNc1ncc2c(-c3ccc(F)cc3)nn(C[C@H]3CC[C@H](N)CC3)c2n1	target engagement in cells	inhibitor	chemoproteomics	20 mM	inhibition	48.3%
C[C@@H]1CCN(C(=O)CC#N)C[C@@H]1N(C)c1ncnc2[nH]ccc12	cell-free assay	inhibitor		0.5 µM	remaining signal	95.5%
O=C(Nc1cccnn1)N1CC(C/C=C/c2cncc(Oc3ccc(C(F)(F)F)cn3)n2)C1	cell-free assay		competition with immobilised ligand	1 µM	remaining binding	100%
CC(C)(O)[C@H]1CC[C@H](Nc2ccc3ncc(-c4cccc(C(F)(F)F)c4)n3n2)CC1	enzyme activity	inhibitor		1 µM	remaining activity	90.8%
CS(=O)(=O)N1CCCC(NC(=O)[C@H](CCC2CCCCC2)NC(=O)c2ccc(CNC(=O)c3cnc4ccccn34)cc2)C1 (some centres unmarked)	cell-free assay		competition with immobilised ligand	0.1 µM	remaining binding	100%
CC(C)(C)c1nc2c(s1)c1nc(N)ncc1c1ccc(NS(=O)(=O)c3c(F)cccc3F)c(F)c12	enzyme activity	inhibitor	radiometric	1 µM	remaining activity	86%
Cc1nccc(COC(=O)N2C[C@@H]3[C@@H](CNC(=O)c4ccc5[nH]nnc5c4)[C@@H]3C2)n1	cell-free assay		competition with immobilised ligand	1 µM	remaining binding	100%
CCN(CC)CCNC(=O)c1c(C)[nH]c(/C=C2\C(=O)Nc3ccc(F)cc32)c1C	cell-free assay			0.5 µM	remaining signal	10.7%
CNC(=O)Nc1ccc2c(c1)CC[C@@]21OC(=O)N(CC(=O)N(Cc2ccc(F)cc2)[C@@H](C)C(F)(F)F)C1=O	cell-free assay		competition with immobilised ligand	1 µM	remaining binding	100%
O=C(Nc1cnn(-c2csc(C(=O)NC3COC3)c2)c1)Nc1ccccc1Cl	enzyme activity	inhibitor		5 µM	remaining activity	99.3%
Cc1cc(-n2nc(Cc3cc(F)cc(C(F)(F)F)c3)nc2C)ccc1C(N)=O	cell-free assay		competition with immobilised ligand	1 µM	remaining binding	100%
Cc1ccc(Nc2nccc(N(C)c3ccc4c(C)n(C)nc4c3)n2)cc1S(N)(=O)=O	enzyme activity	inhibitor		0.3 µM	inhibition	1%
O=C(N1CCS(=O)(=O)CC1)N1C[C@H](c2ccc(OC(F)(F)F)cc2)C[C@H](c2nc(C3CC3)no2)C1	cell-free assay		competition with immobilised ligand	1 µM	remaining binding	100%
CCC1(CC)NC(=O)c2c(c3ccc(Cl)c(Cl)c3n2C)C1C#N (centres unmarked)	thermal stability		DSF	10 µM	ΔTm	-0.3 °C
O=C(Nc1ccc(Oc2ccc(F)cc2)cc1)N1CCc2ncccc2[C@H]1c1ccc(F)cc1	cell-free assay		competition with immobilised ligand	1 µM	remaining binding	99%
CN1CCC2(CC1)NC(=O)c1c(c3ccc(Cl)c(Cl)c3n1C)C2C#N (racemic)	thermal stability		DSF	10 µM	ΔTm	0 °C
Cc1cc(C)c(-n2ccn3nc(-c4cccnc4)cc23)cc1NC(=O)c1cc(C#N)cc(S(F)(F)(F)(F)F)c1	cell-free assay		competition with immobilised ligand	0.1 µM	remaining binding	88.5%
CC/C(=N\NC(=O)NCc1cccc(O)c1)c1ccc(O)c(C)c1O	enzyme activity	inhibitor		0.1 µM	inhibition	-0.7%
